Data from ChEMBL document CHEMBL1765089, “A class of 5-benzylidene-2-phenylthiazolinones with high potency as direct 5-lipoxygenase inhibitors” (J Med Chem, 2011).
pIC50: −log10 of the molar value.

Assays:
[1] = target: T1, Polyunsaturated fatty acid 5-lipoxygenase (Homo sapiens, UniProt P09917); assay: Inhibition of 5-lipoxygenase in S100 supernatant assessed as inhibition of (5(S)-hydroperoxy-6-trans-8,11,14-cis-eicosatetraenoic acid production preincubated for 15 mins measured after 10 mins by HPLC method
T1 sequence (P09917 whole entry): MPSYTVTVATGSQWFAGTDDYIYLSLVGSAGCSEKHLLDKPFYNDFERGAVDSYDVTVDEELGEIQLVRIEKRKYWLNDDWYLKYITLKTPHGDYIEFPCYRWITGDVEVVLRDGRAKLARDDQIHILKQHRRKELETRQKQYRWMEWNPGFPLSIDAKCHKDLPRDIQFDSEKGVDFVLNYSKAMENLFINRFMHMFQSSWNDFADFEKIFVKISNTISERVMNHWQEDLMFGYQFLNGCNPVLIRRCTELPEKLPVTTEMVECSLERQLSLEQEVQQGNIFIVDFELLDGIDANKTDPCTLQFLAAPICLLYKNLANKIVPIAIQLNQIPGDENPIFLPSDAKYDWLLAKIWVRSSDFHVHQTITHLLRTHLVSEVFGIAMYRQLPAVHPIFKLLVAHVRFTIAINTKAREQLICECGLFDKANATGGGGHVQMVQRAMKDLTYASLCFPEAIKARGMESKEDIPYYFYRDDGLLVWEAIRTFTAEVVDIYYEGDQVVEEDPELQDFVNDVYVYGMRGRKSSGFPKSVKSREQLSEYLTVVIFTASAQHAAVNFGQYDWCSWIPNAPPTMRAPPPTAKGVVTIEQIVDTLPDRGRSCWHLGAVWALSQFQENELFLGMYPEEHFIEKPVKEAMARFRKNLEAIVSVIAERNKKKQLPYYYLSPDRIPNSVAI
How it was run: (§1)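 Cell-free assay using the 100000g supernatant (S100) of human PMNL homogenates. Samples were preincubated with compound, then 5-LO product formation was started with 1 mM CaCl₂ plus 20 μM arachidonic acid. Three increasing concentrations were tested in three to five independent experiments and normalized to DMSO control. IC₅₀ was estimated by linear interpolation around 50% activity.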

[2] = target: T1, Polyunsaturated fatty acid 5-lipoxygenase; assay: Inhibition of 5-lipoxygenase in S100 supernatant assessed as inhibition of LTB4 production preincubated for 15 mins measured after 10 mins by HPLC method; how it was run: as §1
[3] = target: T1, Polyunsaturated fatty acid 5-lipoxygenase; assay: Inhibition of 5-lipoxygenase in human polymorphonuclear leukocytes assessed as inhibition of LTB4 production preincubated for 15 mins measured after 10 mins by HPLC method; type: cell-based; settings: pooled result: one value given for 2 cell lines, strains, targets or settings
How it was run: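 Isolated intact human polymorphonuclear leukocytes were preincubated with compound, then stimulated with 2.5 μM ionophore A23187 plus exogenous arachidonic acid (20 μM) to bypass cPLA₂ substrate supply. Three increasing concentrations were tested in three to five independent experiments and normalized to DMSO control. IC₅₀ was read by linear interpolation around 50% activity, reported as mean with SEM.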

[4] = target: T2, Polyunsaturated fatty acid 5-lipoxygenase (Homo sapiens) (UniProt P09917); assay: Inhibition of 5-lipoxygenase in human polymorphonuclear leukocytes assessed as residual activity at 30 uM relative to control; type: cell-based
T2 sequence (whole entry): T1 sequence (P09917 whole entry)
How it was run: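 Intact isolated human PMNL were preincubated with compound, then 5-LO product formation was elicited with 2.5 μM A23187 and 20 μM exogenous arachidonic acid. Activity was expressed relative to DMSO control.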

[5] = target: T2, Polyunsaturated fatty acid 5-lipoxygenase (Homo sapiens); assay: Inhibition of 5-lipoxygenase in S100 supernatant assessed as residual activity at 30 uM relative to control
How it was run: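 PMNL homogenate 100000g supernatant (S100) was preincubated with compound, then stimulated with 1 mM CaCl₂ and 20 μM arachidonic acid. 5-LO product formation was expressed relative to DMSO control.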

[6] = target: T1, Polyunsaturated fatty acid 5-lipoxygenase; assay: Inhibition of 5-lipoxygenase

| SMILES | pIC50 [1] | pIC50 [2] | pIC50 [3] | Activity [4] | Activity [5] | pIC50 [6] |
| --- | --- | --- | --- | --- | --- | --- |
| COc1cccc(/C=C2\SC(c3ccc(C)cc3)=NC2=O)c1O | 5.89 | 5.89 | 6.10 | – | – | – |
| CCOc1cc(/C=C2\SC(c3ccc(C)cc3)=NC2=O)cc(Cl)c1O | 5.90 | 5.90 | 5.54 | – | – | – |
| COc1cc(Cl)cc(/C=C2\SC(c3ccccc3)=NC2=O)c1O | 6.52 | 6.52 | 6.19 | – | – | – |
| O=C1N=C(c2ccccc2)S/C1=C\c1c2ccccc2cc2ccccc12 | 6.52 | 6.52 | 5.37 | – | – | – |
| COc1ccc(/C=C2\SC(c3cccc(F)c3)=NC2=O)cc1 | 6.92 | 6.92 | 6.62 | – | – | – |
| CCOc1ccc(/C=C2\SC(c3ccccc3)=NC2=O)cc1 | 6.30 | 6.30 | 5.70 | – | – | – |
| COc1ccc(/C=C2\SC(c3cccc(C(C)=O)c3)=NC2=O)cc1 | 6.89 | 6.89 | 6.42 | – | – | – |
| CCCOc1ccc(/C=C2\SC(N3CCCCCC3)=NC2=O)cc1 | 4.85 | 4.85 | 4.92 | – | – | – |
| O=C1N=C(Nc2ccccc2)S/C1=C\c1ccccc1 | < 4.52 | < 4.52 | < 4.52 | > 60% | > 60% | – |
| COc1cc(/C=C2\SC(c3ccccc3)=NC2=O)cc(Cl)c1O | 5.52 | 5.52 | 5.02 | – | – | – |
| COc1cc(/C=C2\SC(c3ccc(C)cc3)=NC2=O)cc(Cl)c1O | 5.57 | 5.57 | < 5.00 | – | – | – |
| COc1ccc(OC)c(/C=C2\SC(c3ccc(C)cc3)=NC2=O)c1 | 6.89 | 6.89 | 6.46 | – | – | – |
| CN(C)c1ccc(/C=C2\SC(N3CCCCC3)=NC2=O)cc1 | < 4.52 | < 4.52 | 4.70 | > 60% | > 60% | – |
| Cc1ccc(/C=C2\SC(Nc3ccc4ccccc4c3)=NC2=O)cc1 | < 4.52 | < 4.52 | < 4.52 | > 60% | > 60% | – |
| COc1ccc(/C=C2\SC(N3CCCC3)=NC2=O)cc1 | < 4.52 | < 4.52 | < 4.52 | > 60% | > 60% | – |

The remaining lines, values ahead:

| pIC50 [1] | pIC50 [2] | pIC50 [3] | Activity [4] | Activity [5] | pIC50 [6] | SMILES |
| --- | --- | --- | --- | --- | --- | --- |
| 6.96 | 6.96 | 6.26 | – | – | – | COc1ccc(/C=C2\SC(c3ccc(C(C)=O)cc3)=NC2=O)cc1 |
| 6.52 | 6.52 | 6.24 | – | – | – | Cc1ccc(C2=NC(=O)/C(=C/c3cccc(Cl)c3)S2)cc1 |
| 6.20 | 6.20 | 5.71 | – | – | – | COc1ccc(/C=C2\SC(c3ccc(N)cc3)=NC2=O)cc1 |
| 5.52 | 5.52 | 5.36 | – | – | – | COc1cc(/C=C2\SC(c3ccccc3)=NC2=O)cc([N+](=O)[O-])c1O |
| 6.46 | 6.46 | 6.14 | – | – | – | Cc1ccc(C2=NC(=O)/C(=C/c3ccccc3)S2)cc1 |
| 6.24 | 6.24 | 6.07 | – | – | – | COC(=O)COc1ccc(C2=NC(=O)/C(=C/c3ccc(OC)cc3)S2)cc1 |
| 6.52 | 6.52 | 6.04 | – | – | – | CC(C)(C)c1ccc(/C=C2\SC(c3ccccc3)=NC2=O)cc1 |
| 6.27 | 6.27 | 6.32 | – | – | – | COc1cccc(/C=C2\SC(c3ccccc3)=NC2=O)c1O |
| 6.19 | 6.19 | 5.77 | – | – | – | COc1ccc(/C=C2\SC(c3ccc(O)cc3)=NC2=O)cc1 |
| 6.64 | 6.64 | 6.40 | – | – | – | Cc1ccc(C2=NC(=O)/C(=C/C=C/c3ccccc3)S2)cc1 |
| 7.05 | 7.05 | 6.55 | – | – | – | COc1ccc(/C=C2\SC(c3ccc(Cl)cc3)=NC2=O)cc1 |
| 6.52 | 6.52 | 6.18 | – | – | – | COc1ccc(/C=C2\SC(c3ccc(C)cc3)=NC2=O)cc1 |
| – | – | – | – | – | < 5.00 | C/C(=C1/SC(O)=NC1=O)c1cc(-c2ccccc2)c(O)c(-c2ccccc2)c1 |
| 6.96 | 6.96 | 6.40 | – | – | – | O=C1N=C(c2ccc(Cl)cc2)S/C1=C\c1ccc(O)cc1 |
| 6.01 | 6.01 | 5.69 | – | – | – | COc1ccc(/C=C2\SC(c3ccc(C)cc3)=NC2=O)c(OC)c1 |
| 6.72 | 6.72 | 5.68 | – | – | – | COC(=O)COc1ccc(/C=C2\SC(c3ccc(C)cc3)=NC2=O)cc1 |
| 6.82 | 6.82 | 6.28 | – | – | – | COc1ccc(/C=C2\SC(c3ccccc3)=NC2=O)cc1 |
| 5.40 | 5.40 | 6.49 | – | – | – | COc1ccc(/C=C2\SC(c3ccc(OC)cc3)=NC2=O)cc1 |
| < 4.52 | < 4.52 | 4.52 | > 60% | > 60% | – | O=C1/C(=C/C=C/c2ccco2)S/C(=N\c2ccccc2)N1c1ccccc1 |
| 6.40 | 6.40 | 5.61 | – | – | – | COc1ccc(/C=C2\SC(c3ccc(C)cc3)=NC2=O)c(OC)c1OC |
